The subject of data set [1] is RAW264.7. The data set is described as follows: Acute toxicity in mouse RAW264.7 cells assessed as OD540 absorbance incubated for 24 hrs by MTT assay. It counts as cell-based. The note with it: raw264.7, 24 h. An outline of the steps:
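RAW264.7 cells kept in DMEM with 5% FBS, 100 U/mL penicillin and streptomycin, at 37 °C in humidified 5% CO2. Compounds were added at the indicated concentrations for 24 h. MTT reagent (5 mg/mL stock) was then added for 4 h, supernatants were aspirated and formazan crystals were dissolved for reading. Control and blank wells received 0.1% DMSO.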
In general terms: Tetrazolium dyes change colour on reduction, which living cells bring about.

The test system of data set [2] is RAW264.7. The data set is described as follows: Immunosuppressive activity in mouse RAW264.7 cells assessed as inhibition of LPS-induced nitric oxide production incubated for 24 hrs by Griess method. It counts as functional. An outline of the steps: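 Murine macrophage-like RAW264.7 cells were activated with LPS. Control wells (LPS only) and blank wells (cells only) each received 0.1% DMSO vehicle.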
(In general: Griess reagent forms a coloured azo dye with nitrite.)

Data set [3] deals with T1, Nitric oxide synthase, inducible (Mus musculus, UniProt P29477).
T1 sequence (P29477 whole entry): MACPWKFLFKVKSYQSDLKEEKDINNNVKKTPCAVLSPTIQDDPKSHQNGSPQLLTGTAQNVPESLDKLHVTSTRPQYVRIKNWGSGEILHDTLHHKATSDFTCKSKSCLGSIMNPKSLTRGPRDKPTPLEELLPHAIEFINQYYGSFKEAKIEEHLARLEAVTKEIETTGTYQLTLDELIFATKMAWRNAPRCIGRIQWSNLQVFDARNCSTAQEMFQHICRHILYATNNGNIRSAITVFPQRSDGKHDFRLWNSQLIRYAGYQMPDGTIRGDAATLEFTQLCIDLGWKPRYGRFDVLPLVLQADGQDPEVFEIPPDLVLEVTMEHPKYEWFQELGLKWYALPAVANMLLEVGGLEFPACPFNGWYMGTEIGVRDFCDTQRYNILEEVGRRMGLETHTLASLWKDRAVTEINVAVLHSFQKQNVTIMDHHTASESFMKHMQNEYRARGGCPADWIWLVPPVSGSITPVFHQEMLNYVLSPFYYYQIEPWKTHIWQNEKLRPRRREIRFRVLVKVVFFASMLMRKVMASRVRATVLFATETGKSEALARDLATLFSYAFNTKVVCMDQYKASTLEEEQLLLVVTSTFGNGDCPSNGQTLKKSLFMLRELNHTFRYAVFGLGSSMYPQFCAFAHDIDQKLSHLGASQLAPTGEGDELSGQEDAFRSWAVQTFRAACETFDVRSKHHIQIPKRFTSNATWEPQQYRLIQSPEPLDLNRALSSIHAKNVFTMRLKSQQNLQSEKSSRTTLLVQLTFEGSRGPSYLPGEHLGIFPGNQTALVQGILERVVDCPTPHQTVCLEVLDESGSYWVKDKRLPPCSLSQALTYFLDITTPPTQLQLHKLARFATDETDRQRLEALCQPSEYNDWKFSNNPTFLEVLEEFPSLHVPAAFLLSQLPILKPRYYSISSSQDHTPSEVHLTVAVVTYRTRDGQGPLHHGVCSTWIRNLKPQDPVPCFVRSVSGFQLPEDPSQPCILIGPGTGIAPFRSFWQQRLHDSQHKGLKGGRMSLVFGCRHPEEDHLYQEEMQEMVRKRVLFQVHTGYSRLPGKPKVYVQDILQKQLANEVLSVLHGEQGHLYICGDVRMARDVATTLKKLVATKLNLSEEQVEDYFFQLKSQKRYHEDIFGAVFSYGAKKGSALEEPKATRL
The data set is described as follows: Inhibition of iNOS in mouse RAW264.7 cells assessed as conversion of L-citrulline to L-arginine incubated for 30 mins by scintillation counting. It counts as cell-based. The conditions noted are these: in the assay text read “conversion of L-arginine to L-citrulline” for “conversion of L-citrulline to L-arginine”. Put shortly: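 Crude enzyme was the supernatant of collected RAW264.7 cells, adjusted to 50 mM Tris and 100 µM dithiothreitol final. Enzyme was incubated 30 min with NADPH, compound, L-[3H]-arginine (10 µCi/mL stock) and Tris pH 7.5. The reaction was stopped with 0.1 M buffer pH 5.0 containing 2 mM EDTA and 2 mM EGTA, then stirred 5 min with Dowex 50W-8X. L-[3H]-citrulline in the supernatant was read by scintillation counting.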

The test system of data set [4] is RAW264.7. The data set is described as follows: Inhibition of iNOS mRNA expression in mouse RAW264.7 cells by RT-PCR. The class given is functional, cell-based.

Here are results for 18 molecules from ChEMBL document CHEMBL1811790, “Oxadiazole derivatives containing 1,4-benzodioxan as potential immunosuppressive agents against RAW264.7 cells” (Bioorg Med Chem, 2011).

SMILES strings stand for the structures. Active and inactive are the calls of the source. No cut-off for these calls is given here.

For orientation: IC50 means the concentration that gives 50% inhibition. For the molecule `c1cncc(-c2nnc(-c3ccc4c(c3)OCCO4)o2)c1`, in the data set with RAW264.7 [1], the deltaA was 1.31. For the same molecule, in the data set with RAW264.7 [2], the “inhibition (INH)” value was found to be 37.66%. For the same molecule, the IC50 in data set [3] came to 50 nM. The inhibition entry in the data set on RAW264.7 [4] was “Active”.
For `c1ccc(-c2nnc(-c3ccc4c(c3)OCCO4)o2)cc1`, the deltaA in the data set on RAW264.7 [1] was 1.5. Moreover, the “inhibition (INH)” value with RAW264.7 [2] worked out at 5.08%. Moreover, in data set [3], the IC50 was 2350 nM.
In the case of `Clc1cccc(Cc2nnc(-c3ccc4c(c3)OCCO4)o2)c1`, the deltaA in the data set on RAW264.7 [1] was 0.2. Moreover, the “inhibition (INH)” value with RAW264.7 [2] came to 23.7%.
As to `Cc1ccccc1-c1nnc(-c2ccc3c(c2)OCCO3)o1`, in the data set on RAW264.7 [1], the deltaA is on record as 1.03. Also, in the data set with RAW264.7 [2], the “inhibition (INH)” value came out at 21.58%. For the same molecule, in data set [3], the IC50 was 100 nM. In addition, in the data set with RAW264.7 [4], the inhibition entry is “inactive”.
For `Clc1ccccc1-c1nnc(-c2ccc3c(c2)OCCO3)o1`, the deltaA in the data set with RAW264.7 [1] came to 1.45. For the same molecule, in the data set with RAW264.7 [2], the “inhibition (INH)” value is on record as -57.48%.
The corresponding values for `O=[N+]([O-])c1ccc(-c2nnc(-c3ccc4c(c3)OCCO4)o2)cc1` are 0.57 and 1.34%.
The corresponding values for `Brc1cncc(-c2nnc(-c3ccc4c(c3)OCCO4)o2)c1` are 1.22 and -42.39%.
The matching figures for `Brc1ccc(Cc2nnc(-c3ccc4c(c3)OCCO4)o2)cc1`: 0.99 and -8.53%.
For `c1ccc(CCc2nnc(-c3ccc4c(c3)OCCO4)o2)cc1`, the deltaA with RAW264.7 [1] is reported as 0.1. For the same molecule, the “inhibition (INH)” value with RAW264.7 [2] was found to be 3.71%.
Regarding `C(=C\c1nnc(-c2ccc3c(c2)OCCO3)o1)/c1ccccc1`, the deltaA with RAW264.7 [1] is reported as 1.15. Also, in the data set with RAW264.7 [2], the “inhibition (INH)” value worked out at 25.54%. Further, the IC50 in data set [3] worked out at 90 nM. Further, the inhibition entry in the data set on RAW264.7 [4] is “inactive”.
For the molecule `c1ccc(Cc2nnc(-c3ccc4c(c3)OCCO4)o2)cc1`, in the data set on RAW264.7 [1], the deltaA is 0.45. In addition, in the data set with RAW264.7 [2], the “inhibition (INH)” value is recorded as -3.63%.
The corresponding values for `c1ccc(OCc2nnc(-c3ccc4c(c3)OCCO4)o2)cc1` are 0.36 and 6.98%.
The matching figures for `COc1cccc(Cc2nnc(-c3ccc4c(c3)OCCO4)o2)c1`: 0.76 and 21.66%.
As to `COc1cc(-c2nnc(-c3ccc4c(c3)OCCO4)o2)cc(OC)c1OC`, the deltaA with RAW264.7 [1] was found to be 1.02. Also, the “inhibition (INH)” value in the data set on RAW264.7 [2] was 20.03%. In addition, the IC50 in data set [3] came to 120 nM. Besides, the inhibition entry in the data set with RAW264.7 [4] is “inactive”.
With `Clc1ccc(OCc2nnc(-c3ccc4c(c3)OCCO4)o2)cc1`, in the data set on RAW264.7 [1], the deltaA is 0.89. Moreover, in the data set with RAW264.7 [2], the “inhibition (INH)” value was 10.49%. Besides, the IC50 in data set [3] is 2160 nM.
For `Clc1ccc(Cc2nnc(-c3ccc4c(c3)OCCO4)o2)cc1`, the deltaA with RAW264.7 [1] is listed as 0.63. Besides, in the data set with RAW264.7 [2], the “inhibition (INH)” value is given as 28.11%.
In the case of `O=[N+]([O-])c1cccc(-c2nnc(-c3ccc4c(c3)OCCO4)o2)c1`, the deltaA in the data set with RAW264.7 [1] came out at 0.73. The “inhibition (INH)” value in the data set with RAW264.7 [2] is -33.82%.
On to `O=[N+]([O-])c1ccccc1-c1nnc(-c2ccc3c(c2)OCCO3)o1`, for which the deltaA with RAW264.7 [1] stood at 0.3. For the same molecule, the “inhibition (INH)” value in the data set on RAW264.7 [2] is 3.65%.
